Compound activity deposited in PubChem by The Scripps Research Institute Molecular Screening Center.
An excerpt weighted towards active compounds, which were near 3.2% of everything screened.
DAGLB inh – blocks human DAGLB lipase activity; Q8NCG7; HEK293T DAGLB membrane lysate, EnzChek fluorogenic substrate; inhibition, % at 5.17 µM; 0.059% of 340,000 active; AID 504411; in the data active = inhibition above about 34%;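 also: 0% = enzyme with vehicle and 100% = wells lacking enzyme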
LEDGF integ inh – blocks HIV-1 LEDGF/p75-dependent DNA integration; 0.64% of 370,000 active; inhibition, % at 3.7 µM; AID 743269; TR-FRET IN-LEDGF/p75 DNA integration, Eu/Cy5;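 active = inhibition above the screen-wide mean plus 3 SD, cut at about 13% in these data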;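 also: signal is the Cy5 over europium emission ratio at 671 and 618 nm; 0% = plate median of compound wells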
rCAG RNA binder – molecules binding r(CAG) RNA repeats. r(CAG) RNA repeat, TO-PRO-1 dye displacement fluorescence. inhibition, % at 3 µM. 1.3% of 370,000 active;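 active = inhibition above the plate cutoff, the mean of all test compounds on that plate plus 3 SD, cut at about 35% in these data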;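 also: 0% = DMSO alone and 100% = 100 µM mitoxantrone as full dye displacement; higher means more dye released from RNA so lower well fluorescence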
PRMT1 FP inh – inhibitors of human PRMT1 | Q99873 | recombinant PRMT1, activity-based probe fluorescence polarization | inhibition, % at 2.79 µM | 1.3% of 370,000 active | AID 652257;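 active = inhibition above about 21% made by adding two undisclosed values, limit read from the data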
Target sequence (Q99873 whole entry, looked up): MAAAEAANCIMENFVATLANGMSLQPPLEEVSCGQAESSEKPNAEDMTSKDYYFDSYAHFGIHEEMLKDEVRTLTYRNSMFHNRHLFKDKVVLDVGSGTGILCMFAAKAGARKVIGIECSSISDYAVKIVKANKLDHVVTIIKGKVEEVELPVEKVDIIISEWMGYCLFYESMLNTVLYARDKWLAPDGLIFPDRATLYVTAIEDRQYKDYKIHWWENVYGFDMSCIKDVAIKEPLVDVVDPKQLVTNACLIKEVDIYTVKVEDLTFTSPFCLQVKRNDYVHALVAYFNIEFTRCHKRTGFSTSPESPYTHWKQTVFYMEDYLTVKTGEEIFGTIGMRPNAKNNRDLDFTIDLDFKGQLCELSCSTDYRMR
HTRA1 inhibitor – inhibitors of human serine peptidase HTRA1. inhibition, % at 5.96 µM. 0.5% of 340,000 active. recombinant HTRA1, FP-rhodamine activity-based probe, fluorescence polarization. Q92743; in the data active = inhibition above about 36%;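 also: 0% = enzyme with DMSO and 100% = wells lacking enzyme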
mABHD4 FP – inhibits mouse alpha/beta hydrolase domain 4; purified mABHD4, FP-Rh probe fluorescence polarization; 0.54% of 370,000 active; inhibition, % at 8.92 µM; Q8VD66;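 active = inhibition exceeding the mean over every tested compound plus 3 SD, cut at about 30% in these data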;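 also: 0% = plate median of compound wells and 100% = S159A mutant with DMSO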
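Test system: mouse ABHD4 enzyme, wild type. Reagent: FP-Rh fluorescent activity-based probe, added after compound pre-incubation. Timing: pre-incubation 45 min, probe exposure 60 min, at 25 °C. Technique: FP readout, ex 525 nm / em 598 nm. Benchmarks: high control S159A mutant with DMSO, low control median of compound wells.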
PRMT1 inh conf – PRMT1 (human) inhibition, FP confirmation; shares compounds with PRMT1 FP inh; recombinant His-PRMT1, activity-based probe fluorescence polarization; inhibition, % at 2.79 µM; 42% of 3,300 active; AID 687036;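 active = mean inhibition across replicates above the hit cutoff derived for the earlier primary screen, cut at about 22% in these data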
An asterisk follows results filed as active; / = no result shown.

SMILES	DAGLB inh	LEDGF integ inh	rCAG RNA binder	PRMT1 FP inh	HTRA1 inhibitor	mABHD4 FP	PRMT1 inh conf
O=C(C1CCN(C2CC(=O)N(c3cccc(Cl)c3)C2=O)CC1)N1CCCC1 (configuration not stated)	-2	0	-4	30*	0	4	4
CC1=C(C)CS(=O)N(S(=O)(=O)c2ccc(Cl)cc2)C1 (configuration not stated)	-4	-2	2	34*	-25	5	43*
COC(=O)[C@@]12C[C@@H](CC(=O)NCc3ccc(OC)c(OC)c3)C(=O)N(Cc3cccc4ccccc34)C1=CCC(C)(C)C2	/	-2	9	2	/	-10	/
O=[N+]([O-])c1c(NCCCO)cc(Sc2ccc(Cl)cc2)c2nonc12	-5	-2	1	14	-1	13	/
Cc1ccc(CNS(=O)(=O)c2ccc(CN3C(=O)c4cccnc4C3=O)cc2)o1	4	-4	-1	26*	7	10	13
O=C(O)C1C2C=CC(O2)C1C(=O)Nc1ccccc1C(F)(F)F (configuration not stated)	0	2	4	85*	-1	-1	24*
CCS(=O)(=O)c1ncc(Cl)c(C(=O)Nc2ccc(S(=O)(=O)N3CCC(C)CC3)cc2)n1	4	-3	13	31*	-84	-13	14
CN(C)c1ccc(C(=O)Nc2nc3c(s2)CCCC3)cc1	2	-2	4	3	-5	21	/
CC(NC(=O)CSCc1ccc(Br)cc1)c1ccccc1 (configuration not stated)	-3	-3	-6	0	-7	-3	/
O=C(O)/C=C/C(=O)c1ccc2c(c1)CCc1ccccc1-2	11	4	20	56*	-15	-2	72*
CSCCC(c1nc2ccccc2[nH]1)n1c(=O)c(-c2ccco2)nc2ccccc21 (configuration not stated)	/	-2	17	45*	/	8	16
Cc1ccc(-c2cc(C(=O)Nc3nccs3)c3ccccc3n2)o1	3	3	21	36*	-20	3	12
O=C(O)Cn1cc(C(=S)N2CCCCC2)c2ccccc21	0	-2	3	25*	0	15	5
O=C(Nc1ccc(Cl)cc1Cl)c1ccc2c(c1)OCCO2	-9	1	0	-1	-16	-4	/
CC(C)(C)c1cc[n+](-c2[nH]c(=O)sc2/C=N/N=C(\[O-])c2cccnc2)cc1	0	-2	1	1	1	-1	/
O=C(Nc1ccc2c(c1)OCCO2)C(CCc1ccccc1)N1CCN(c2ccc(F)cc2)CC1 (configuration not stated)	/	2	6	-2	/	-10	/
CC(=O)NCCN=Cc1sc2ccccc2c1O	0	0	-3	40*	-4	-3	30*
Cc1cccc(S(=O)(=O)C(C#N)c2nc3ccccc3nc2N2CCCC2)c1 (configuration not stated)	-2	5	13	25*	21	8	5
CCN(CC)C1CC(=O)N(c2cccc(Cl)c2)C1=O (configuration not stated)	0	-4	4	34*	-13	3	29*
CCOC(=O)c1cc2c(N)c(C(=O)c3cc(C#N)c(SC)nc3C)sc2nc1C	0	4	3	1	0	-1	/
COc1ccc(-c2cc(=O)c(C(=O)c3ccc(C)cc3)n[nH]2)cc1	-3	7	-1	-1	4	-8	/
COc1nc(NC(=O)c2ccc(F)cc2)nc(OC)c1-c1ccccc1	-5	-1	4	1	-60	-2	/
COc1ccc(C2C(C(=O)c3cccs3)=C(O)C(=O)N2c2nncs2)cc1 (configuration not stated)	-2	2	-122	75*	-1	3	99*
O=C(O)CCCN1C(=O)C2C3CCC(C3)C2C1=O (configuration not stated)	-5	0	0	-3	7	-5	/
Cc1c(C(c2cccc([N+](=O)[O-])c2O)c2c(C)n(C)n(-c3ccccc3)c2=O)c(=O)n(-c2ccccc2)n1C	2	6	4	3	-2	-4	/
COc1ccccc1NC(CC(=O)c1ccccc1)C(=O)OCC(=O)c1ccc(C)cc1 (configuration not stated)	-3	0	-1	16	-3	2	/
O=C(Nc1ccccc1)Nc1cc(S(=O)(=O)N2CCOCC2)ccc1N1CCCC1	-1	-4	6	29*	-6	1	1
S=C(Nc1ccccc1)c1ccccn1	10	3	2	0	-4	-8	/
